Assay results published in the RNAGym collection of RNA variant scans (doi:10.1126/science.aae0568).
Variants at the floor of the assay were thinned out.

B1: tRNA (parent)
chain: GUUCCGUUGGCGUAAUGGUAACGCGUCUCCCUCCUAAGGAGAAGACUGCGGGUUCGAGUCCCGUACGGAACG

Variants of: B1
Test: yeast fitness relative to wild type (ratio to wild type); higher = fitter; tRNA-Arg(CCU), competitive growth, 37 C, YPD
How it was run: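 Changes in genotype frequencies gave Darwinian fitness relative to wild type. Frequencies were read by 100-nucleotide paired-end sequencing of gene amplicons before and after pooled Saccharomyces cerevisiae strains, carrying tRNA-Arg(CCU) gene variants at the native locus, were competed in YPD at 37°C for 24 hours in six replicates. A genotype was kept only with ≥ 100 starting reads, and estimates < 0.5 were set to 0.5.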

Which yeast fitness does the source give for U8C A21U C27G C29U U32C here?
The yeast fitness was ≤ 0.5.

For U8C G10A U19C C34A C46U A65C, which yeast fitness is on record?
Its yeast fitness is ≤ 0.5.

Which yeast fitness does the source give for U8C G17A A40U G48A here?
The yeast fitness was ≤ 0.5.

With U8A G67U as the variant, how does the yeast fitness read?
Its yeast fitness is 0.636.

Which yeast fitness does the source give for U8A G67C here?
The yeast fitness was 0.736.

Which yeast fitness does the source give for U8C G17C C22U C34A here?
The yeast fitness was ≤ 0.5.

Which yeast fitness does the source give for U8C C31U C49U here?
Its yeast fitness is 0.689.

For U8C G12A A40C A69C, which yeast fitness is on record?
Its yeast fitness is 0.56.

For U8C C30G C31G G48A, which yeast fitness is on record?
Its yeast fitness is ≤ 0.5.

For U8C C27G A57C, which yeast fitness is on record?
Its yeast fitness is 0.586.

For U8C G23A, which yeast fitness is on record?
Its yeast fitness is 0.793.

For U8C C22A C33G G39C C46U G52A C66U, which yeast fitness is on record?
The yeast fitness was ≤ 0.5.

For U8C C22A A36C G63C, which yeast fitness is on record?
The yeast fitness was ≤ 0.5.

Which yeast fitness does the source give for U8A U28C C33A here?
Its yeast fitness is ≤ 0.5.

Which yeast fitness does the source give for U8C A45C C62G A65C here?
Its yeast fitness is ≤ 0.5.

With U8C G10A U19C G41A U47C as the variant, how does the yeast fitness read?
The yeast fitness was 0.537.

For U8C A21U C27U G38C C61G, which yeast fitness is on record?
Its yeast fitness is 0.553.

Which yeast fitness does the source give for U8C A37C C49G here?
The yeast fitness was ≤ 0.5.

Which yeast fitness does the source give for U8A G44C C66U here?
The yeast fitness was ≤ 0.5.

For U8C C11U A15C A21G C24G U28A, which yeast fitness is on record?
The yeast fitness was ≤ 0.5.

Which yeast fitness does the source give for U8C C27U G41C C61G here?
Its yeast fitness is 0.551.

For U8C G18A C27U, which yeast fitness is on record?
Its yeast fitness is 0.531.

Which yeast fitness does the source give for U8C C27U C31A G68A here?
The yeast fitness was ≤ 0.5.

With U8A U26G C29A C46U G58A as the variant, how does the yeast fitness read?
Its yeast fitness is ≤ 0.5.

With U8C A40U as the variant, how does the yeast fitness read?
The yeast fitness was 0.903.

For U8C A40G, which yeast fitness is on record?
Its yeast fitness is 0.877.

Which yeast fitness does the source give for U8C A40C here?
The yeast fitness was 1.02.

For U8C G25A A37G A40G, which yeast fitness is on record?
The yeast fitness was ≤ 0.5.

Which yeast fitness does the source give for U8A G56U G67A A70C here?
The yeast fitness was ≤ 0.5.

With U8C C11G G18C C49A A70C as the variant, how does the yeast fitness read?
Its yeast fitness is ≤ 0.5.

Which yeast fitness does the source give for U8C C29U G39C A40U here?
The yeast fitness was ≤ 0.5.

Which yeast fitness does the source give for U8C C22G C49U here?
Its yeast fitness is 0.726.

With U8C C30G U53C C60A C61A C66G as the variant, how does the yeast fitness read?
The yeast fitness was ≤ 0.5.

For U8A U35G, which yeast fitness is on record?
Its yeast fitness is ≤ 0.5.

For U8C G9A A40C, which yeast fitness is on record?
Its yeast fitness is 0.672.

With U8C G23A C29U A45U as the variant, how does the yeast fitness read?
Its yeast fitness is 0.632.

Which yeast fitness does the source give for U8C C24G G67U here?
Its yeast fitness is ≤ 0.5.

Which yeast fitness does the source give for U8A U35A A36G A57C here?
Its yeast fitness is ≤ 0.5.

With U8A U32G A37G U54G G56A as the variant, how does the yeast fitness read?
The yeast fitness was ≤ 0.5.

With U8C G10C A21U G23C G56A C61A A65G as the variant, how does the yeast fitness read?
The yeast fitness was ≤ 0.5.

For U8A G58A G67U, which yeast fitness is on record?
The yeast fitness was 0.618.

Which yeast fitness does the source give for U8A G44A C60U G67C here?
The yeast fitness was 0.576.

For U8C G9A G17C G56C, which yeast fitness is on record?
The yeast fitness was 0.532.

With U8C G18A U35C U47C G50C as the variant, how does the yeast fitness read?
The yeast fitness was ≤ 0.5.

Which yeast fitness does the source give for U8A G51C here?
Its yeast fitness is 0.534.

With U8C G9U C29A C34G A36G A40C U47A U64C as the variant, how does the yeast fitness read?
Its yeast fitness is ≤ 0.5.

For U8C C24A C46G G52C U59A, which yeast fitness is on record?
Its yeast fitness is ≤ 0.5.

Which yeast fitness does the source give for U8A U32A G52A G56C here?
Its yeast fitness is ≤ 0.5.

With U8C C22A G39A U47A as the variant, how does the yeast fitness read?
Its yeast fitness is ≤ 0.5.

For U8C G23C C29G A45U, which yeast fitness is on record?
The yeast fitness was ≤ 0.5.

For U8C G23A C30G C61A G67A, which yeast fitness is on record?
The yeast fitness was ≤ 0.5.

Which yeast fitness does the source give for U8C C22G C49U G63A U64C here?
Its yeast fitness is ≤ 0.5.

Which yeast fitness does the source give for U8A U13A A14C U16A here?
Its yeast fitness is ≤ 0.5.

Which yeast fitness does the source give for U8C C29U A43G C66U here?
Its yeast fitness is ≤ 0.5.

Which yeast fitness does the source give for U8A U19C A21C G39C C61U here?
Its yeast fitness is ≤ 0.5.

Which yeast fitness does the source give for U8C G25A here?
Its yeast fitness is 0.931.

Which yeast fitness does the source give for U8C A21C C30U G52A here?
Its yeast fitness is ≤ 0.5.

Which yeast fitness does the source give for U8A U16A C27G C31A U59C C61U here?
The yeast fitness was ≤ 0.5.

Which yeast fitness does the source give for U8C C31G G50C G56C here?
Its yeast fitness is ≤ 0.5.

For U8C C30G C33G A70U, which yeast fitness is on record?
The yeast fitness was 0.571.

Which yeast fitness does the source give for U8A G39C A65G here?
The yeast fitness was ≤ 0.5.

Which yeast fitness does the source give for U8C C27U A70G here?
The yeast fitness was 0.738.

For U8A U28G, which yeast fitness is on record?
Its yeast fitness is 0.661.

Which yeast fitness does the source give for U8C C24G here?
The yeast fitness was 0.576.

Which yeast fitness does the source give for U8C C24U here?
Its yeast fitness is 0.945.

For U8A U59A C66G A70C, which yeast fitness is on record?
Its yeast fitness is ≤ 0.5.

With U8C C33G A43C as the variant, how does the yeast fitness read?
The yeast fitness was ≤ 0.5.

With U8C C27A G52A as the variant, how does the yeast fitness read?
The yeast fitness was ≤ 0.5.

For U8C C29A C34G A36G A40C U47A, which yeast fitness is on record?
The yeast fitness was ≤ 0.5.

Which yeast fitness does the source give for U8A G63A here?
Its yeast fitness is 0.597.

For U8A U35A G44C A45U, which yeast fitness is on record?
Its yeast fitness is 0.64.

For U8C A14C A43G, which yeast fitness is on record?
Its yeast fitness is ≤ 0.5.

Which yeast fitness does the source give for U8C C27A A36U A37U here?
The yeast fitness was ≤ 0.5.

Which yeast fitness does the source give for U8C A15U U16A U26A here?
Its yeast fitness is ≤ 0.5.

With U8C C29U U35G as the variant, how does the yeast fitness read?
Its yeast fitness is ≤ 0.5.

With U8C C22A A36C G63C G67A as the variant, how does the yeast fitness read?
The yeast fitness was ≤ 0.5.

Which yeast fitness does the source give for U8C A21G C33U A36G A43U A65U A70G here?
The yeast fitness was ≤ 0.5.

Which yeast fitness does the source give for U8C G23C C29G A43U G50A A65C here?
Its yeast fitness is ≤ 0.5.

With U8C C27U C31A G56A as the variant, how does the yeast fitness read?
The yeast fitness was ≤ 0.5.

For U8C A15U C33G C62G, which yeast fitness is on record?
The yeast fitness was ≤ 0.5.

With U8C A43G A70C as the variant, how does the yeast fitness read?
The yeast fitness was 0.74.

With U8C C24G G50A as the variant, how does the yeast fitness read?
The yeast fitness was ≤ 0.5.

For U8C G17A G50A A69C, which yeast fitness is on record?
Its yeast fitness is ≤ 0.5.
